Test results taken from ChEMBL document CHEMBL4043295, “Marbostat-100 Defines a New Class of Potent and Selective Antiinflammatory and Antirheumatic Histone Deacetylase 6 Inhibitors” (J Med Chem, 2018).
Active and inactive are the calls of the source. The calls are words filed in the database; no cut-off is given here.

Legend:
[1] = system: Mus musculus; experiment: Antiarthritic activity in DBA/1J mouse collagen-induced arthritis model assessed as decrease in clinical scores at 30 mg/kg, ip administered every morning for 12 to 14 days measured during compound dosing relative to vehicle-treated control; type: functional; parameters: scale not given: the % may be the effect or the level left
In short: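 Collagen type II-induced arthritis in mice, treated at 30 mg/kg versus vehicle. Clinical arthritis score and paw swelling were followed over time from the start of treatment until the end of the experiment.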

[2] = system: Mus musculus; experiment: Toxicity in DBA/1J mouse collagen-induced arthritis model assessed as effect on white blood cell count at 30 mg/kg, ip administered every morning for 12 to 14 days measured post last dose relative to vehicle-treated control; type: organism-based; settings: in vivo
[3] = system: HEL; experiment: Cell cycle arrest in human HEL cells at 5 to 1000 nM after 24 hrs by propidium iodide staining-based flow cytometric method; type: functional
[4] = system: Mus musculus; experiment: Antiarthritic activity in DBA/1J mouse collagen-induced arthritis model assessed as loss of body weight at 30 mg/kg, ip administered every morning for 1 week measured during compound dosing; type: functional, organism-based
[5] = system: Mus musculus; experiment: Toxicity in DBA/1J mouse collagen-induced arthritis model assessed as effect on hemoglobin concentration at 30 mg/kg, ip administered every morning for 12 to 14 days measured post last dose relative to vehicle-treated control; type: organism-based; settings: in vivo
[6] = target: T1, Polyamine deacetylase HDAC10 (Homo sapiens, UniProt Q969S8); experiment: Inhibition of recombinant human HDAC10 expressed in baculovirus-infected insect cells using fluorogenic peptide RHKKAc as substrate by fluorimeter
T1 sequence (Q969S8 whole entry): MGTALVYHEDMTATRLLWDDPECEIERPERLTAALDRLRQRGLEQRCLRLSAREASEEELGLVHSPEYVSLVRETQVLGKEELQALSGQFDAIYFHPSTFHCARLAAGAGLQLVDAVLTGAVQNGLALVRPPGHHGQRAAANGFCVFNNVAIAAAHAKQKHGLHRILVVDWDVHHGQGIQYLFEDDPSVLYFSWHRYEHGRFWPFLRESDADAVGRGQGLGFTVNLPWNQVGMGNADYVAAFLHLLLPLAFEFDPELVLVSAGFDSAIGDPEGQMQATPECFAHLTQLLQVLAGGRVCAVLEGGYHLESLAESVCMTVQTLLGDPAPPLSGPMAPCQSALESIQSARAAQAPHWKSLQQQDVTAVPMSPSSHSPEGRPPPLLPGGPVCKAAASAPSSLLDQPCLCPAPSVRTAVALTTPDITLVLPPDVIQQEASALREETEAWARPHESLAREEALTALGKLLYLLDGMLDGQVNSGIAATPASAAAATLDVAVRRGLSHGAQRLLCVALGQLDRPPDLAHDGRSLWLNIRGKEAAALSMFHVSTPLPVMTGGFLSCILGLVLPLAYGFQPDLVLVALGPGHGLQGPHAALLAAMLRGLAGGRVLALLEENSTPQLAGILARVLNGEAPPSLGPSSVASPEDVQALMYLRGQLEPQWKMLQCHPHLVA

[7] = target: T2, Protein deacetylase HDAC6 (Homo sapiens) (UniProt Q9UBN7); settings: 5 to 1000 nM
T2 sequence (whole entry): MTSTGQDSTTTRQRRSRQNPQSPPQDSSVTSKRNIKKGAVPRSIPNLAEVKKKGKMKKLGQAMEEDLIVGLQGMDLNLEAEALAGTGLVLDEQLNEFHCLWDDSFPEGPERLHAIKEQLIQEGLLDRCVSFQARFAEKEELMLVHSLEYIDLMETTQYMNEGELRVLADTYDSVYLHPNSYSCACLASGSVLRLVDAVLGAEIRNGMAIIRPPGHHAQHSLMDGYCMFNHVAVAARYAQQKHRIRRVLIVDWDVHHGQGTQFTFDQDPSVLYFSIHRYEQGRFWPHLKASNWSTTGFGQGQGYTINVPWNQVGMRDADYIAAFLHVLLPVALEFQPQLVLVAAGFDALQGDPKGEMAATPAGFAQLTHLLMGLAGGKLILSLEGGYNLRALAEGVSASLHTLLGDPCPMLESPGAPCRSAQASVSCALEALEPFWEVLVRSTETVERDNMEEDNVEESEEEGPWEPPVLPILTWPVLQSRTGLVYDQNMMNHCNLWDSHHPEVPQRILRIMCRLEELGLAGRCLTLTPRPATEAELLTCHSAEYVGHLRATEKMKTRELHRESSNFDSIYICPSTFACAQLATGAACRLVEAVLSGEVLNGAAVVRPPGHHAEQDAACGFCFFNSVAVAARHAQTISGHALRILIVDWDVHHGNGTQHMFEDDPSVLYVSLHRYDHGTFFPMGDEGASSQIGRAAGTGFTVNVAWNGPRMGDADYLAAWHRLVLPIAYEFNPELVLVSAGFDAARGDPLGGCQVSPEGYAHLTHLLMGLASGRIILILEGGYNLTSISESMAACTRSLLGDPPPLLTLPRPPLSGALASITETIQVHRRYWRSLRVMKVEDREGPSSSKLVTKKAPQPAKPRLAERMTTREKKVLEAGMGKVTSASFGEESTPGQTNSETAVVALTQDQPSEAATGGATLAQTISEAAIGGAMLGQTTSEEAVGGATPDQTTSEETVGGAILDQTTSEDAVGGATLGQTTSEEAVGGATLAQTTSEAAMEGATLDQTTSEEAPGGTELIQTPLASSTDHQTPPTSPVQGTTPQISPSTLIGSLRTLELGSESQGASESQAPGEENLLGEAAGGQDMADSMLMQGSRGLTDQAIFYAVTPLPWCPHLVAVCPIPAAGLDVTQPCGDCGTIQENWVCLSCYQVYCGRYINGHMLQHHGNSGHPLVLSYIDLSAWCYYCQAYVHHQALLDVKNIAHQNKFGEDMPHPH

[8] = target: T2, Protein deacetylase HDAC6 (Homo sapiens); settings: 50 nM
[9] = target: Histone deacetylase 4 (Homo sapiens, UniProt P56524); experiment: Inhibition of recombinant human C-terminal GST-tagged HDAC4 expressed in baculovirus-infected insect cells using Boc-Lys(TFA)-AMC as substrate by fluorimeter
Histone deacetylase 4, sequence (P56524 whole entry): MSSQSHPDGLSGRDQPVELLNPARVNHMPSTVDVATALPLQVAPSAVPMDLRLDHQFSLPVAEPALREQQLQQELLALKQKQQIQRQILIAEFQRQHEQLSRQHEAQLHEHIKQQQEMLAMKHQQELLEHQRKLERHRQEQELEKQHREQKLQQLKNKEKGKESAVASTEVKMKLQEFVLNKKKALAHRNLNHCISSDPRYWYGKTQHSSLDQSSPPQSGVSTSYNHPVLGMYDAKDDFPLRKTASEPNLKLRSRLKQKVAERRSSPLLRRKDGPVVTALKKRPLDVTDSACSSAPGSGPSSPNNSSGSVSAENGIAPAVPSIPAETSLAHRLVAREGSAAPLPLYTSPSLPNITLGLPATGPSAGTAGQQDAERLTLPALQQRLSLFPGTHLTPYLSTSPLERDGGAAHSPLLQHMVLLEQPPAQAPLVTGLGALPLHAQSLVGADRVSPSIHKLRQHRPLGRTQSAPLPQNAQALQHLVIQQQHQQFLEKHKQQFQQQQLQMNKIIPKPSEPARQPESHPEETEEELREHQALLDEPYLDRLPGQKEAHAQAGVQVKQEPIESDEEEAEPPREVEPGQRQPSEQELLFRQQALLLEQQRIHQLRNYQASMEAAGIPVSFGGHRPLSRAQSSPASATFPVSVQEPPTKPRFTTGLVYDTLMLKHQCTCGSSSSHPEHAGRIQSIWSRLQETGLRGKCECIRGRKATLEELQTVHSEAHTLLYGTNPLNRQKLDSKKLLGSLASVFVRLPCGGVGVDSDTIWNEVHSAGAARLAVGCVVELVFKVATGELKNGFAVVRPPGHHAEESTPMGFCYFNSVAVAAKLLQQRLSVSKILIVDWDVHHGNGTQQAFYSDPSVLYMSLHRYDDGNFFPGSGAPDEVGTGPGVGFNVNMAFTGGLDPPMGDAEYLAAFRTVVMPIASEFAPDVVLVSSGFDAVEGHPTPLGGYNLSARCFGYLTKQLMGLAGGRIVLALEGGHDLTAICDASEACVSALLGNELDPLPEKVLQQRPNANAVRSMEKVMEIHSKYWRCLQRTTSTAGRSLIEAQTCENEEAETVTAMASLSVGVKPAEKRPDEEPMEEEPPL

[10] = system: Mus musculus; experiment: In vivo inhibition of HDAC6 in DBA/1J mouse assessed as induction of tubulin acetylation in kidney at 0.6 mg […] by Western blot method; type: functional, organism-based
In short: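 Male DBA/1J mice received 0.6 mg inhibitor; organs were collected 2.5 h later and stored at −80 °C. Liver and kidney lysates were immunoblotted for acetylated tubulin and compared with untreated controls. Representative of at least two experiments.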

[11] = system: Mus musculus; experiment: Antiarthritic activity in DBA/1J mouse collagen-induced arthritis model assessed as decrease in degradation of cartilage at 30 mg/kg, ip administered every morning for 12 to 14 days; type: functional, organism-based
In short: (§1)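 Collagen type II-induced arthritis in mice, treated at 30 mg/kg versus vehicle. Arthritic paws were assessed histologically for synovial inflammation, cellular invasion, cartilage degradation and bone erosion.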

[12] = system: Mus musculus; experiment: Antiarthritic activity in DBA/1J mouse collagen-induced arthritis model assessed as decrease in bone erosion in joints at 30 mg/kg, ip administered every morning for 12 to 14 days; type: functional, organism-based; in short: as §1

With `CN1C(=O)C2CN(Cc3c2c2ccccc2n3Cc2ccc(C(=O)NO)cc2)C1=O` (configuration not stated) the Activity [1] was 25%, the Activity [2] was “Non-Toxic” and the Activity [3] was “inactive”. For the same compound, the Activity [4] was “Active”, the Activity [5] was “Non-Toxic” and the Ki [6] was 0.452 µM. The inhibition [7] was “Active”, the inhibition [8] was “Active” and the Ki [9] was 1.82 µM. For the same compound, the inhibition [10] was “Active”, the Activity [11] was “Active” and the Activity [12] was “Active”.
